pIC50: −log10 of the molar value. Values joined by “and” are separate entries in the source; they are usually repeats but may differ in a detail not shown here. Identical values can stand only once. Some results are limits rather than exact numbers.

These results are taken from ChEMBL document CHEMBL1155387, “Substituted fused bicyclic pyrrolizinones as potent, orally bioavailable hNK1 antagonists” (Bioorg Med Chem Lett, 2010).

Data set [1] concerns Gerbillinae. Nature of the data set: Inhibition of GR-73632-induced foot tapping in gerbils at 1 mg/kg, iv after 0.1 hrs. It counts as functional.
The test system of data set [2] is Gerbillinae. Put plainly: Inhibition of GR-73632-induced foot tapping in gerbils at 3 mg/kg, iv after 24 hrs. Format: functional. As to conditions: for inhibition in vivo at 3 mg/kg: Gerbillinae, iv, 24 h. In outline: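 Gerbils dosed iv at 3 mg/kg; foot tapping induced by NK1 agonist GR73632 evaluated 24 h post-dose; percent inhibition of the tapping response.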

Data set [3] concerns the target T1, Substance-P receptor (Homo sapiens, UniProt P25103). Nature of the data set: Displacement of [125I]substance P from human NK1 receptor expressed in CHO cells in the presence of 50 percent human serum. It counts as cell-based.
In data set [4] the target is T1, Substance-P receptor. Nature of the data set: Displacement of [125I]substance P from human NK1 receptor expressed in CHO cells. Format: cell-based. In outline:
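Competition binding: [125I]-labelled substance P displaced from cloned human NK1 receptor expressed in CHO cells; IC50 reported as mean of n = 3.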

Data set [5] concerns the target T1, Substance-P receptor. Put plainly: Antagonist activity at human NK1 receptor expressed in CHO cells assessed as inhibition of substance P-induced inositol phosphate generation at 100 nM. It counts as functional, cell-based.
Data set [6] relates to Gerbillinae. Nature of the data set: Inhibition of GR-73632-induced foot tapping in gerbils at 1 mg/kg, iv after 1 hr. Format: functional. Put shortly:
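Gerbils given 1 mg/kg iv; GR73632-induced foot tapping challenged 1 h after dosing; inhibition of tapping scored.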

Data set [7] in a line: Stability in human microsomes assessed as compound remaining after 60 mins. Format: ADME, Microsome. As to conditions: read-out: Stability.
A short description of data set [8]: Plasma clearance in rhesus monkey. It counts as ADME, organism-based, Macaca mulatta.
A short description of data set [9]: Stability in rhesus monkey microsomes assessed as compound remaining after 60 mins. It counts as ADME, Macaca mulatta, Microsome. As to conditions: read-out: Stability.
Data set [10] can be described thus: Half life in rat. It counts as ADME, organism-based. As to conditions: in vivo.
Another data set has as its target Cytochrome P450 2C9 (Homo sapiens, UniProt P11712). Put plainly: Inhibition of CYP2C9. Format: ADME.
Data set [11] can be described thus: Potency (IC50) in iv dosed gerbil after 1 hr. As to conditions: gerbillinae, plasma.
Data set [12] can be described thus: Volume of distribution in rat. It counts as ADME, organism-based. As to conditions: in vivo.
Data set [13] can be described thus: Stability in rat microsomes assessed as compound remaining after 60 mins. Format: ADME, Microsome. As to conditions: read-out: Stability.
A short description of data set [14]: Plasma clearance in dog. It counts as ADME, organism-based, Canis lupus familiaris.
The nature of data set [15]: Potency (IC50) in iv dosed gerbil brain after 1 hr. As to conditions: gerbillinae.
A further data set addresses Cytochrome P450 3A4 (Homo sapiens, UniProt P08684). Nature of the data set: Inhibition of CYP3A4. It counts as ADME.
The subject of data set [16] is Gerbillinae. Nature of the data set: Inhibition of GR-73632-induced foot taping in iv dosed gerbils after 24 hrs. It counts as functional. As to conditions: read-out: ID50 (the source's name).
Data set [17] is described as follows: Induction of CYP3A4 expression in human LS180 cells relative to rifampin. Format: ADME, cell-based. Put shortly:
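Human LS180 cells treated with test compound at 10 µM. CYP3A4 induction is expressed as fold induction.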

Data set [18] is described as follows: Half life in dog. Format: ADME, organism-based, Canis lupus familiaris. As to conditions: in vivo.
A short description of data set [19]: Volume of distribution in dog. It counts as ADME, organism-based, Canis lupus familiaris. As to conditions: in vivo.
The target of data set [20] is T2, PXR (nuclear receptor subfamily 1 group I member 2) (Homo sapiens, UniProt O75469).
T2 sequence (O75469 whole entry): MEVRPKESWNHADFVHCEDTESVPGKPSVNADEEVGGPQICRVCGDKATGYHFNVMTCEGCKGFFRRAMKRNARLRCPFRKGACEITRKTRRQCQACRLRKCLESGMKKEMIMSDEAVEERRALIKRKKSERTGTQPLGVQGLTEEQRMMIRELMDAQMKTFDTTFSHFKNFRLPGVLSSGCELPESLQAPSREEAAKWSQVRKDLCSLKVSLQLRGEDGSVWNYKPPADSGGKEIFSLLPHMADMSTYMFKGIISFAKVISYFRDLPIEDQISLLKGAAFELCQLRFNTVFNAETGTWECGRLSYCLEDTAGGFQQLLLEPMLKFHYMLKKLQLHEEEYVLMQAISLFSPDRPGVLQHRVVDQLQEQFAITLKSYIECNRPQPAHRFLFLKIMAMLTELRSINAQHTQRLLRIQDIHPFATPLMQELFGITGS
Nature of the data set: inhibition of human PXR at 10 uM.

Data set [21] can be described thus: Inhibition of sodium channel. In outline:
(§1)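 Ion-channel binding assay; IC50 values calculated for sodium channel and for calcium channel (diltiazem site).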

The nature of data set [22]: Oral bioavailability in rat. It counts as ADME, organism-based. As to conditions: in vivo.
A short description of data set [23]: Ratio of drug level in brain to plasma in rat at 1 mg/kg, iv after 4 hrs. Format: ADME, organism-based. As to conditions: brain and plasma. Also on record: dose 1 mg/kg, route intravenous.
Data set [24] can be described thus: Half life in rhesus monkey. Format: ADME, organism-based, Macaca mulatta. As to conditions: in vivo.
Data set [25] can be described thus: Oral bioavailability in dog. Format: ADME, organism-based, Canis lupus familiaris. As to conditions: in vivo.
Data set [26] is described as follows: Stability in dog microsomes assessed as compound remaining after 60 mins. As to conditions: read-out: Stability. Format: ADME, Canis lupus familiaris, Microsome.
A short description of data set [27]: Displacement of diltiazem […] from calcium channel. In outline: as §1
Data set [28] has as its system Gerbillinae. Put plainly: Inhibition of GR-73632-induced foot taping in iv dosed gerbils after 1 hr. It counts as functional. As to conditions: read-out: ID50 (the source's name).
Data set [29] is described as follows: Plasma clearance in rat. Format: ADME, organism-based.
A short description of data set [30]: Oral bioavailability in rhesus monkey. As to conditions: in vivo. Format: ADME, organism-based, Macaca mulatta.
A further data set has as its target Cytochrome P450 2D6 (Homo sapiens, UniProt P10635). Put plainly: Inhibition of CYP2D6. Format: ADME.
The nature of data set [31]: Volume of distribution in rhesus monkey. As to conditions: in vivo. Format: ADME, organism-based, Macaca mulatta.

T1 sequence (P25103 whole entry): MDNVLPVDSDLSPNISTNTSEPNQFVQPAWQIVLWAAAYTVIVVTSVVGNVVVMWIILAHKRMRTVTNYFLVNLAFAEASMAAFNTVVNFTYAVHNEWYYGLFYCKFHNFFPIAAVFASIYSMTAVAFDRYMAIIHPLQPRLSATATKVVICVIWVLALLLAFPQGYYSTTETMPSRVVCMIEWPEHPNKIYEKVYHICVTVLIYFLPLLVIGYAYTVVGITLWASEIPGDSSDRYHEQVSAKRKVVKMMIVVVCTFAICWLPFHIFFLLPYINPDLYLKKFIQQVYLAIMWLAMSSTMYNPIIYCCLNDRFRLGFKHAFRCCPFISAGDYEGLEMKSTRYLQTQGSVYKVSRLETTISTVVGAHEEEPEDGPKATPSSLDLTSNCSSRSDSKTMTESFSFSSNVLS
Cytochrome P450 2C9, sequence (P11712 whole entry): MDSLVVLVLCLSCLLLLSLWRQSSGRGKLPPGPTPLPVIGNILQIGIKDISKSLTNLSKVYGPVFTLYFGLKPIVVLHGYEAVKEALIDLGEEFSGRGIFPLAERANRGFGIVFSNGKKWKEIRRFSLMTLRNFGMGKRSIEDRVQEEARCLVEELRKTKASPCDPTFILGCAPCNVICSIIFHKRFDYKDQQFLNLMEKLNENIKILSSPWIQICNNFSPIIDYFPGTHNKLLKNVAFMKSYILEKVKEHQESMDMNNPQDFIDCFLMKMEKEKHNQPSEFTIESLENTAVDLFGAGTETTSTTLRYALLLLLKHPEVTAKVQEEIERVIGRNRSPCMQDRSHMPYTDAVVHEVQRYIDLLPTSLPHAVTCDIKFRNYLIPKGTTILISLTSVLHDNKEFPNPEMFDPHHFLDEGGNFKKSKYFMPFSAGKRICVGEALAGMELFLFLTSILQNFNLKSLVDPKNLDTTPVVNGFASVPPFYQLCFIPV
Cytochrome P450 2D6, sequence (P10635 whole entry): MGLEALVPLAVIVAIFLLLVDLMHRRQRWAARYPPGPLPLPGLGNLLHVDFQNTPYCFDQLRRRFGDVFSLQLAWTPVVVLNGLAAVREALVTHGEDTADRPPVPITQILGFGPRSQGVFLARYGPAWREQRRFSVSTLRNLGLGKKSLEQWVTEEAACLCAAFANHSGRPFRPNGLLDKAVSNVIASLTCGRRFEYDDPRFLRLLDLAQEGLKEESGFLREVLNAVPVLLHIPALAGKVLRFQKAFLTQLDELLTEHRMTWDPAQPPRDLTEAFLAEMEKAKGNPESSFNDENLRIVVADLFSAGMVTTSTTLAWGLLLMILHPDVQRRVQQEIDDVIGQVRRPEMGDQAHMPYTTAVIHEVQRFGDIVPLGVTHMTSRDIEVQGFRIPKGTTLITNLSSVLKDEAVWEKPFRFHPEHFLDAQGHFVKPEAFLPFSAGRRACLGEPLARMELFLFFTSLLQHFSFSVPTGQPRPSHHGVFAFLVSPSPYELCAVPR
Cytochrome P450 3A4, sequence (P08684 whole entry): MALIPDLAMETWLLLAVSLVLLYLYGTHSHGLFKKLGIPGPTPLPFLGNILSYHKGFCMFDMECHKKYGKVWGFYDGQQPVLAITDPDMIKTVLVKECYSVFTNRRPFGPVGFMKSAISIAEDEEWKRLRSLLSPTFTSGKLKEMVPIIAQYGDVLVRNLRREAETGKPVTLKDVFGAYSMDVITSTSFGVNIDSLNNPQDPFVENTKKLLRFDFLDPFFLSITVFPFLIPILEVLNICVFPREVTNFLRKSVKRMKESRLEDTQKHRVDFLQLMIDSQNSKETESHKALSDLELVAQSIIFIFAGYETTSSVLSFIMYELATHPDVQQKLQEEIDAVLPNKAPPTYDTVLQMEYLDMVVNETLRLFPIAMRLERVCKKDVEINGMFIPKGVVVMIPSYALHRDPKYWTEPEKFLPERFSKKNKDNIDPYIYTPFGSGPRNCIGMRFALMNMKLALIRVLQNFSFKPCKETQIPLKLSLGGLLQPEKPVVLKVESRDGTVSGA

Consider `CC(=O)N1C[C@H](O[C@H](C)c2cc(C(F)(F)F)cc(C(F)(F)F)c2)[C@@H](c2ccc(F)cc2)[C@@H]1CO`, for which the inhibition in vivo at 1 mg/kg in the data set with Gerbillinae [1] turned out to be 49%. For the same molecule, the inhibition in vivo at 3 mg/kg with Gerbillinae [2] stood at 0%. Besides, the pIC50 was 7.37 at Substance-P receptor [3] and 9.52 on Substance-P receptor [4]. Moreover, the inhibition of substance P-induced inositol phosphate generation at Substance-P receptor [5] stood at 91%.
`C[C@@H](O[C@H]1CN2C(=O)CC[C@H]2[C@@H]1c1ccc(F)cc1)c1cc(C(F)(F)F)cc(C(F)(F)F)c1`: the inhibition in vivo at 1 mg/kg in the data set on Gerbillinae [1] and in the data set on Gerbillinae [6] was 100% each time. For the same molecule, the inhibition in vivo at 3 mg/kg in the data set with Gerbillinae [2] came to 100%. In addition, the pIC50 at Substance-P receptor [3] is 8.66. In addition, at Substance-P receptor [5], the inhibition of substance P-induced inositol phosphate generation was 67%.
On to `C[C@@H](O[C@H]1CN2C(=O)C(O)C[C@H]2[C@@H]1c1ccc(F)cc1)c1cc(C(F)(F)F)cc(C(F)(F)F)c1` (stereo in doubt; 2b), for which the remaining at 1 h in data set [7] was determined as 54%; in data set [9], 23%; in data set [13], 60%; in [26], 73%. The clearance in data set [8] came out at 1 mL/min/kg; in data set [14], 0.8 mL/min/kg; in data set [29] it was 5.1 mL/min/kg. The half-life is 13 h in data set [10], 128 h in data set [18] and 80.4 h in data set [24]. For the same molecule, the INH on Cytochrome P450 2C9 was more than 100 µM; on Cytochrome P450 3A4 it was more than 100 µM; at Cytochrome P450 2D6 it was 62.2 µM. Further, the values for the half-inhibitory concentration (IC50) at 1 h in [11] and in data set [15] were 8.4 nM and 3.8 nM, respectively. Also, the Vd in data set [12] worked out at 4.2 L/kg; in data set [19], 2.8 L/kg; in data set [31], 2.6 L/kg. In addition, the “inhibition (INH)” value with Gerbillinae [2] (3 mg/kg) amounted to 100%. The pIC50 was 9.04 at Substance-P receptor [3]; 10.10 at Substance-P receptor [4]; 5.36 and 5.59 in data set [21]; 5.03 and 5.59 in data set [27]. In addition, the ED50 with Gerbillinae [16] stood at 0.016 mg/kg; in the data set on Gerbillinae [28], 0.02 mg/kg. For the same molecule, the Ratio in data set [17] came out at 13. The same molecule displayed an inhibition at 10 µM in data set [20] of 31%. The bioavailability was 93% in [22], 98% in data set [25] and 68% in [30]. Moreover, in [23], the partition ratio (Kp) at 4 h came to 1.
For the molecule `C[C@@H](O[C@H]1CN2C(=O)CC(N)[C@H]2[C@@H]1c1ccc(F)cc1)c1cc(C(F)(F)F)cc(C(F)(F)F)c1` (stereo in doubt; 15a), the remaining at 1 h was determined as 66% in [7], 91% in data set [9], 85% in data set [13] and 89% in data set [26]. The molecule also gave a half-life in [10] of 7.7 h. In addition, the Activity is 45 µM on Cytochrome P450 2C9, more than 100 µM on Cytochrome P450 3A4 and 66 µM at Cytochrome P450 2D6. The Vd in data set [12] was 5.9 L/kg. 3 mg/kg produced 100% inhibition in vivo with Gerbillinae [2]. Also, the pIC50 at Substance-P receptor [3] is 9.22; at Substance-P receptor [4], 10.05; in data set [21], 5.11; in data set [27], 5.73. Besides, the ED50 in the data set with Gerbillinae [16] is 0.92 mg/kg; with Gerbillinae [28], 0.88 mg/kg. Also, in data set [22], the bioavailability was determined as 78%. For the same molecule, the Kp at 4 h in data set [23] came to 1.4. The molecule further came in with a clearance in data set [29] of 8.9 mL/min/kg.
